Hits are enriched below; roughly 3.5% of the tested compounds scored in any of these assays.
RGS4 inh = inhibitors of human RGS4. P49798. HEK293 M3R/RGS4 inducible, Fluo-4 calcium flux; stronger effect = higher value; triggered by carbachol at its EC20. B-score at 10 µM. 310,000 compounds, 0.45% hits. AID 463165;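 active = B-score, a plate-corrected calcium signal, over three deviations above library mean, with baseline fluorescence within five deviations of library mean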;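 note: RGS4 expression induced by doxycycline in cells with stable M3 receptor; B-score is computed from the integrated fluorescence ratio over baseline after carbachol; higher B-score means a larger calcium signal and so more RGS4 inhibition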
Target sequence (P49798 whole entry, looked up): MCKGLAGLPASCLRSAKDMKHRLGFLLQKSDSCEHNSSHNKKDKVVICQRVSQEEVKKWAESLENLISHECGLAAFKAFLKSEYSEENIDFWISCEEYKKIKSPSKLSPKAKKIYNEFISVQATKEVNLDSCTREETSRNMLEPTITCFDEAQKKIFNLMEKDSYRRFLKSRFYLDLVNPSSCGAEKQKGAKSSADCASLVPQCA
MrgX1 antagonist = antagonists of human MrgX1 receptor; 310,000 compounds, 1.3% hits; B-score at 10 µM; Q96LB2; MRGX1-HEK293 calcium flux, Fluo-4, BAM8-22 antagonism; stronger effect = lower value; AID 588676;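 active = calcium-response B-score plate-corrected more than 3 library SD below zero, starting fluorescence within 5 deviations, no agonist response on first addition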;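 note: peak minus trough fluorescence over baseline after final BAM8-22 challenge near maximal dose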
Target sequence (Q96LB2 whole entry, looked up): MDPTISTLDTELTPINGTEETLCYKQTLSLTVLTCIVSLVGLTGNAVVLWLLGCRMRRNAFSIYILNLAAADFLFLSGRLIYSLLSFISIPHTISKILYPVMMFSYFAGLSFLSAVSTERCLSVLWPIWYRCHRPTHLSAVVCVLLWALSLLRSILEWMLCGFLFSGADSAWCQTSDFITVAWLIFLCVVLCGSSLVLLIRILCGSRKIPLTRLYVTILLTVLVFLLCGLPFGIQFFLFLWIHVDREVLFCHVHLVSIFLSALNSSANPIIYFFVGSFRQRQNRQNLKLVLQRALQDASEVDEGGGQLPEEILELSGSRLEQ
RGS4 pot = potentiators or activators of RGS4; HEK293 M3R/inducible RGS4, carbachol calcium flux Fluo4; stronger effect = lower value; B-score at 10 µM; 310,000 compounds, 0.92% hits; AID 463111;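 active = B-score of the integrated calcium signal more than 4 SD below the library mean, with starting fluorescence not abnormally high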;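 note: negative B-score means reduced calcium response which marks RGS4 activation or potentiation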
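Material: Inducible-RGS4 HEK293 cells carrying M3 receptor; also added: carbachol at ECmax as muscarinic agonist stimulus; incubation: compound preincubation 20 min at room temperature before agonist; signal: Fluo4-AM (2 µM) calcium-flux fluorescence, kinetic read; measure: integrated calcium ratio converted to B score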
MrgX1 allo act = human MrgX1 positive allosteric modulation, primary screen | AID 588675 | B-score at 10 µM | 310,000 compounds, 0.63% hits | MrgX1-HEK293, Fluo-4 calcium flux, FDSS; stronger effect = higher value;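 active = plate-corrected calcium response at least 3 library SD above typical, normal starting fluorescence, not activating the receptor alone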;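 note: compound read alongside a low EC10 to EC30 dose of BAM8-22 agonist; peak minus trough fluorescence over baseline measured at the second addition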
MrgX1 agonist = agonists of human MrgX1 receptor; MrgX1-HEK293 cells, Fluo-4 calcium fluorescence, agonist mode; stronger effect = higher value; Q96LB2; B-score at 10 µM; AID 588627; 310,000 compounds, 0.44% hits;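 active = calcium response B-score plate-corrected fluorescence ratio at least 3 library SD, with starting fluorescence B-score inside 5 SD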
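times = overnight plating, then 30 min 37 °C plus 30 min room-temperature dye loading | assay system = stable human MrgX1 HEK293 cell line | input = fifteen thousand cells per well | signal = kinetic calcium dye fluorescence, Fluo-4 NW | dosing = compound delivered in addition one of three | read-out = B-scored fluorescence response ratio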
RGS4 act valid = confirmation of RGS4 activators; 1,100 compounds, 89% hits; shares compounds with RGS4 pot; HEK293 M3R/RGS4 inducible, carbachol calcium flux Fluo4; inhibition, % at 10 µM;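 active = inhibition above 3 SD of the buffer control wells, cut at about 41% in these data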;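 note: signal is the integrated peak-minus-minimum Fluo4 fluorescence over baseline ratio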
M3R Ca counter = activity in cells without induced RGS4 expression; shares compounds with RGS4 pot; HEK293 M3R non-induced RGS4, Fluo4 calcium flux; after carbachol challenge at its EC90; inhibition, % at 10 µM; 1,100 compounds, 82% hits; AID 602283;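 active = inhibition exceeding 3 SD of buffer-only control wells, cut at about 26% in these data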;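 note: percent drop in integrated peak-minus-baseline over baseline Fluo4 ratio after carbachol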
Numbers without * were called inactive; i = inactive; . = no result shown.

SMILES	RGS4 inh	MrgX1 antagonist	RGS4 pot	MrgX1 allo act	MrgX1 agonist	RGS4 act valid	M3R Ca counter
CN(C)S(=O)(=O)c1cccc(C(=O)Nc2ccc(S(=O)(=O)N3CCCC3)cc2)c1	i	i	-7.9*	i	i	70*	84*
CN(Cc1ccc(F)cc1)C(=O)c1cccc(S(=O)(=O)N2CCN(c3ccc(F)cc3)CC2)c1	i	i	-7.6*	i	i	40*	84*
O=C(Nc1ccc(S(=O)(=O)N2CCOCC2)cc1)c1cc(-c2cc(Cl)ccc2O)n[nH]1	i	i	-8.4*	i	i	93*	71*
C=CCN1C(=O)/C(=C2/Sc3ccc(OC)cc3N2C)SC1=Nc1cccc(O)c1	i	i	i	i	i	.	.
CCCN(CCC)CCCOC(=O)c1ccc(Cl)cc1Cl	i	i	-8.3*	i	i	70*	84*
COC(=O)C1=C[C@@H](C(=O)OC)[C@@H]2C3=C(C(=O)C2(C)C)[C@H](c2ccccc2)[C@@H]2C(=O)N(C)C(=O)[C@@H]2[C@@H]3C1	i	i	i	i	i	.	.
CCOC(=O)C1=C(CN2CCN(C(=O)c3ccco3)CC2)NC(=O)NC1c1ccc(Cl)cc1 (configuration not stated)	i	i	i	i	i	.	.
CC1CCCC(C)N1C(=O)COc1ccc(C(=O)N/N=C/c2ccc(C(=O)O)cc2)cc1 (configuration not stated)	i	i	i	i	i	.	.
COc1ccccc1NC(=O)CSc1nnnn1-c1ccccc1F	i	i	i	i	i	.	.
Cc1c(N=Cc2ccc(O)c(Br)c2)cccc1[N+](=O)[O-]	i	i	i	i	i	.	.
N=c1c2c(-c3ccccc3)c(-c3ccccc3)n(Cc3ccccc3)c2ncn1CCCn1ccnc1	i	i	i	i	i	.	.
O=c1oc(/C=C/c2ccco2)nc2sc3c(c12)CCC3	i	i	i	i	i	.	.
O=C(NCc1ccc2c(c1)OCO2)c1ccc(C2SCC(=O)N2Cc2ccco2)cc1 (configuration not stated)	i	i	-7.7*	i	i	71*	84*
OC(Cc1nc2ccccc2[nH]1)c1ccccc1Cl (configuration not stated)	i	i	-8.2*	i	i	0	0
CC(C)CC(OC(=O)c1nsc(Cl)c1Cl)C(=O)NCC1CCCO1 (configuration not stated)	i	i	i	i	i	.	.
CN(C)C(C)(C)/C=C/C(O)(c1ccccc1)c1ccccc1	i	i	-8.7*	i	i	88*	64*
CCN1C(=O)[C@@H]2[C@H](C1=O)[C@@H]1C(=O)Nc3ccccc3C(=O)N1[C@@H]2c1ccc(Br)cc1	i	i	i	i	i	.	.
COc1cc(/C=C2\SC(=S)N(NC(=O)c3ccccc3OC)C2=O)ccc1O	i	i	i	i	i	.	.
N#Cc1c2n(c(=S)n(-c3ccc(F)cc3)c1=O)CCCCC2	i	i	i	i	i	.	.
c1cc2c3c(cccc3c1)C(N1CCOCC1)=N2	i	i	i	i	i	.	.
COc1ccccc1C(=O)Nc1ccnn1C1CCN(Cc2cnc(N(C)C)s2)CC1	i	i	i	i	i	.	.
Cc1ccc(N2CCN(C(=O)c3cc(COc4c(C)cccc4C)on3)CC2)c(C)c1	i	i	-7.7*	i	i	70*	32*
Cc1ccc(S(=O)(=O)c2ccc(Oc3cccc(C)c3)cc2)cc1	i	i	-8.1*	i	i	68*	30*
CC(=O)c1ccc(N2CCN(C(=O)c3cc(-c4ccncc4)nc4ccc(Br)cc34)CC2)cc1	i	i	-9.3*	i	i	68*	0
CCOC(=O)c1ccc(CNCc2ccccc2)cc1	i	i	-12*	i	i	87*	29*
SMILES	RGS4 inh	MrgX1 antagonist	RGS4 pot	MrgX1 allo act	MrgX1 agonist	RGS4 act valid	M3R Ca counter
CCc1nn(CC(=O)NCCC(C)C)c(=O)c2cc3c(OC)cccc3n12	i	i	i	i	i	.	.
COc1cccc(C2SCC(=O)N2c2ccc(Br)cc2)c1OC (configuration not stated)	i	i	-9.8*	i	i	91*	92*
CC(C)c1cc(-c2cc(C(=O)NCc3ccccc3)on2)nc(NCC2CC2)n1	i	i	-8.4*	i	i	92*	92*
CCC(C)NCCOCCOc1ccc(Cl)cc1Br (configuration not stated)	i	i	i	i	i	.	.
CCOC(=O)C1=C(C)NC(C)=C(C(=O)OCC)C1C(=O)OCC(=O)NC1(C#N)CCCCC1	i	i	-11*	i	i	46*	0
Cc1ccc2c(c1)C(c1ccccc1)N(C(=O)c1ccc(Br)cc1)CC(=O)N2 (configuration not stated)	i	i	i	i	i	.	.
COC(=O)Cn1ncc(N2C3CC(CC(C)(C)C3)C2C)c(Cl)c1=O (configuration not stated)	i	i	i	i	i	.	.
COc1cc(C)ccc1S(=O)(=O)N1CCN(C23CC4CC(CC(C4)C2)C3)CC1	i	i	-8.9*	i	i	92*	80*
COC(=O)C(NC(=O)COc1ccccc1)(Nc1nc2c(s1)CCCC2)C(F)(F)F (configuration not stated)	i	i	-12*	i	i	80*	33*
Cc1cccc(C(=O)NC(=S)NNC(=O)COc2ccc(Cl)cc2)c1	i	.	-11*	.	.	58*	50*
COc1ccccc1C(=O)Nc1nc(-c2ccc3c(c2)OCCO3)cs1	i	i	-8.8*	i	i	88*	62*
CCc1ccc(C(C)NC(=S)NC2CCCCC2)cc1 (configuration not stated)	i	i	i	i	i	.	.
CN=c1scc(C)n1/N=C/c1ccc(O)c(O)c1O	i	i	i	i	i	.	.
O=C(CSCc1ccccc1)Nc1ccc2c(c1)OCO2	i	i	i	i	i	.	.
c1ccc(CC2CCN(C3=Nc4cccc5cccc3c45)CC2)cc1	i	-5.7*	-9.1*	i	i	94*	98*
CNS(=O)(=O)c1cccc(C(=O)OCc2cc(Cl)cc3c2OCOC3)c1	i	i	-8.6*	i	i	0	0
Cc1cc(OCCCCCN2CCCC2)ccc1Cl	i	i	-9.5*	i	i	80*	27*
Cc1c(C(=O)OC(C)CCN(C)C)oc2ccccc12 (configuration not stated)	i	i	-11*	i	i	93*	82*
CCOC(=O)COc1nc(-c2ccccc2)cc(-c2ccco2)c1C#N	i	i	-7.7*	i	i	88*	54*
CC(C)Cn1c(-c2ccc(F)cc2)n[nH]c1=S	i	i	-8.5*	i	i	62*	84*
COc1ccccc1NS(=O)(=O)c1cc(C(=O)NCC(c2ccco2)N(C)C)ccc1C (configuration not stated)	i	i	i	i	i	.	.

Bioassay records as filed in PubChem.
